High-throughput results deposited in PubChem BioAssay by several laboratories.
MPTP block: mitochondrial permeability transition pore inhibitors, primary screen, biochemical, isolated mouse mitochondria, absorbance; inhibition, % at 10 µM; AID 602449, 2012; 360,000 compounds, 1.4% hits; Ca2+ swelling absorbance, 30 min;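 active = inhibition of 50% or more, scaled per plate between neutral and stimulator controls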;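 note: 0% = DMSO wells given calcium and 100% = 1 mM EGTA wells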
OX1R antag-1: OX1R (HCRTR1) antagonists, primary screen, fluorescence, CHO/OX1R cells, Fluo-8 calcium, orexin A; 330,000 compounds, 0.43% hits; Fluo-8 calcium fluorescence; Orexin/Hypocretin receptor type 1 (Homo sapiens), O43613; inhibition, % at 5 µM;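 active = inhibition above its plate's threshold, mean inhibition of all tested compounds on the plate plus 3 SD, cut at about 37% in these data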;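 note: 0% = orexin A challenge wells and 100% = SB-334867-A antagonist wells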
OX1R antag-2: antagonists of human orexin 1 receptor (OX1R). Orexin/Hypocretin receptor type 1 (Homo sapiens), O43613. OX1R-expressing cells, FRET antagonist read-out. inhibition, % at 6.6 µM. 330,000 compounds, 1.8% hits. AID 485270, 2010; in the data active = inhibition mostly above about 38%, no sharp cut-off; inactive = mostly below about 40%;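 note: 0% = agonist challenge alone and 100% = reference antagonist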
CHO parental Ca: ATP-evoked calcium signal inhibitors, parental CHO, primary screen, counter-screen for OX1R antagonist project, cell-based, fluorescence, Fluo-8 calcium dye | inhibition, % at 5.6 µM | 330,000 compounds, 0.63% hits | parental CHO-K1, ATP-induced calcium, Fluo-8 fluorescence;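 active = inhibition above that plate's mean sample inhibition plus 3 SD, cut at about 26% in these data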;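 note: 0% = ATP-challenged DMSO wells and 100% = DMSO wells without ATP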
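material = parental CHO cells | also added = ATP as calcium-mobilizing challenge | dosing = single point at 5.6 µM | detection = intracellular calcium via Fluo-8 no-wash fluorescent dye | read-out = % inhibition | benchmarks = low control ATP plus DMSO, high control DMSO only | repeats = one well per compound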
GPR7 antagonist: GPR7 receptor antagonists, primary screen, cell-based, fluorescence, single concentration; Neuropeptides B/W receptor type 1 (Homo sapiens), P48145; GPR7-expressing cells, fluorescence antagonist assay; inhibition, % at 4.4 µM; 290,000 compounds, 1.1% hits; AID 1861, 2009; in the data active = inhibition above about 16%, passing the limit was not always enough;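 note: cells stimulated with the agonist NPW; 0% = agonist with vehicle and 100% = vehicle without agonist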
Target sequence (P48145 whole entry, looked up): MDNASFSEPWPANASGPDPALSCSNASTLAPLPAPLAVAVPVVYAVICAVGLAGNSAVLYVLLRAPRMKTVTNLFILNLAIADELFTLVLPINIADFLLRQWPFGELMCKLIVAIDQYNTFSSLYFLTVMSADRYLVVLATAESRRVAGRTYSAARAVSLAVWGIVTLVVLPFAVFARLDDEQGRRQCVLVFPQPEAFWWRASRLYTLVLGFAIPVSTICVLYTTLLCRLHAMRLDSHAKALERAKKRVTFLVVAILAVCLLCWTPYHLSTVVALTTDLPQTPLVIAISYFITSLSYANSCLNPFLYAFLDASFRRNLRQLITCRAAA
GPR7 antag conf: GPR7 receptor antagonists, confirmation, cell-based, fluorescence, single concentration; 2,400 compounds, 52% hits; AID 1952, 2009; inhibition, % at 4.4 µM; GPR7-expressing cells, calcium fluorescence antagonist mode; shares compounds with GPR7 antagonist; in the data active = inhibition above about 24%;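 note: stimulated with the GPR7 agonist NPW; 0% = agonist plus vehicle and 100% = vehicle alone without agonist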
MCHR1 antagonist: MCHR1 antagonists in cells, counter-screen for GPR7 antagonist project, cell-based, fluorescence, human; inhibition, % at 4.4 µM; MCHR1-expressing cells, fluorescence antagonist assay; 2,400 compounds, 62% hits; shares compounds with GPR7 antagonist; in the data active = inhibition above about 22%;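 note: 0% = vehicle with agonist and 100% = vehicle without agonist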
Active calls of the source: *; x = no result given; ! = not active in a repeat. A selection: hits, their analogues and other compounds. The true share with any hit is near 3.8%.

SMILES	MPTP block	OX1R antag-1	OX1R antag-2	CHO parental Ca	GPR7 antagonist	GPR7 antag conf	MCHR1 antagonist
CCC(C)n1c(SCc2ccc([N+](=O)[O-])cc2)nc2ccsc2c1=O (configuration not stated)	28.0	-16.6	22.8	-26.5	25.3*	22.9	43.9*
CC(=O)Nc1ccc2cc3ccc(NC(C)=O)cc3nc2c1	0.3	-28.6	31.6	-2.6	14.8*	-7.6	-5.7
COC(=O)Nc1nnc(/C=C/c2ccc(OC)cc2)s1	-0.5	-8.1	21.1	-6.1	24.3*	20.2	11.4
O=C(Nc1ccc(F)cc1)c1cccc(N2C(=O)C3C4C=CC(C5CC45)C3C2=O)c1 (configuration not stated)	0.8	-19.6	14.8	-7.6	26.5*	24.4*	44.9*
CN(CC(=O)Nc1ccccc1Br)C(=O)CCCSc1nc2ccccc2[nH]1	-0.1	-24.4	42.9	-22.1	x	x	x
CC1CCCC(NC(=O)COC(=O)c2ccccc2[N+](=O)[O-])C1C (configuration not stated)	-1.0	-19.6	8.3	-15.0	-7.5	x	x
COc1ccc(CNC(=O)CCCNC(=O)c2ccc(Cl)cc2)cc1OC	-1.0	-24.6	-3.2	-28.4	-15.2	x	x
CCc1ccc(S(=O)(=O)NCc2csc(-c3ccccc3)n2)s1	-4.4	-22.0	25.6	-13.8	-0.1	x	x
Cc1ccnc(Nc2nc(-c3ccc(O)c(O)c3)cs2)c1	6.2	12.4	9.5	10.9	40.6*	56.9*	48.3*
COc1ccc(NC(=O)Nc2cnccn2)cc1	0.9	-9.1	13.8	-1.9	-6.3	x	x
O=C(COC(=O)c1cccc([N+](=O)[O-])c1)NC1CCCC1	0.1	12.3	14.4	-3.6	-7.4	x	x
O=C(CSCc1ccccc1)Nc1ccc2c(c1)C(=O)NC2=O	-0.1	-6.8	25.9	2.0	23.5*	35.5*	34.4*
O=C(NCc1ccccc1Cl)[C@H]1CCCN1C(=O)[C@H]1CCCN1C(=O)c1ccc(Cl)cc1	1.6	x	x	x	x	x	x
CN=C1SC(CC(=O)Nc2ccc(F)cc2F)C(=O)N1/N=C/c1ccc(OC(F)F)c(OC)c1 (configuration not stated)	1.4	-36.7	2.7	-16.6	-9.7	x	x
O=S(=O)(c1ccc(OC(F)(F)F)cc1)N1CCC(O)(c2cccc(C(F)(F)F)c2)CC1	5.7	15.1	5.5	14.4	39.1*	44.5*	45.5*
Cc1ccc(OCCCCN2CCc3ccccc3C2)cc1	0.7	-34.4	14.5	-21.3	-19.0	x	x
CCn1cc(C(=O)N2CCN(c3ccc(OC)cc3)CC2)c2cc(OC)c(OC)cc2c1=O	0.4	-6.0	7.8	-24.8	38.6*	-14.4	-8.1
Cc1ccc(NCC(=O)N=Nc2c(O)[nH]c3ccc([N+](=O)[O-])cc23)cc1	x	-5.5	35.1	-5.4	-5.2	x	x
CCC(C)(C)c1ccc(OCCCC[n+]2cccc(C)c2)c(C(C)(C)CC)c1	27.8	x	x	x	21.1*	77.7*	90.5*
Cc1ccc(Nc2n[nH]c(C)c2[N+](=O)[O-])cc1C	8.5	-13.1	23.5	-16.0	-0.7	x	x
CN[C@H]1CC[C@@H](c2ccc(Cl)c(Cl)c2)c2ccccc21	x	-3.6	15.2	0.1	35.4*!	51.4*	49.4*
O=C(Nc1nc(-c2ccc(S(=O)(=O)N3CCOCC3)cc2)cs1)c1ccccc1	-1.9	-0.3	15.8	-2.6	33.5*	61.0*	76.2*
COC(=O)c1ccc2nc(C3CCCCC3)c(Cc3ccccc3)n2c1	-0.6	x	x	x	x	x	x
